Measured values taken from ChEMBL document CHEMBL1799918, “Growth inhibitory activities of oxyprenylated and non-prenylated naturally occurring phenylpropanoids in cancer cell lines” (Bioorg Med Chem Lett, 2011).

Assays:
[1] = Cytotoxicity against human U373 cells after 72 hrs by MTT assay; assay type: functional, cell-based, U-373MG ATCC; details: U373 MG
Procedure, shortened: (§1)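 MTT colorimetric assay on human cancer cell lines; IC50 growth inhibitory concentration determined in vitro for each compound.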

[2] = Cytotoxicity against human OE21 cells after 72 hrs by MTT assay; assay type: functional, cell-based; details: OE21, 72 h; procedure, shortened: as §1
A549 = test: Cytotoxicity against human A549 cells after 72 hrs by MTT assay; assay type: functional, cell-based; details: A549, 72 h; procedure, shortened: as §1
PC-3 = test: Cytotoxicity against human PC3 cells after 72 hrs by MTT assay; assay type: functional, cell-based; details: PC-3, 72 h; procedure, shortened: as §1
SK-MEL-28 = test: Cytotoxicity against human SK-MEL-28 cells after 72 hrs by MTT assay; assay type: functional, cell-based; details: SK-MEL-28, 72 h; procedure, shortened: as §1
LoVo = test: Cytotoxicity against human LoVo cells after 72 hrs by MTT assay; assay type: functional, cell-based; procedure, shortened: as §1
[3] = Induction of human U373 cell death assessed as morphological changes at MTT assay-related IC50 after 72 hrs by quantitative video microscopy; assay type: functional, U-373MG ATCC
[4] = Cytotoxicity against human U373 cells assessed as growth inhibition at MTT assay-related IC50 by quantitative video microscopy relative to control; assay type: functional, U-373MG ATCC
[5] = Cytostatic activity against human U373 cells assessed as growth inhibition at MTT assay-related IC50 by quantitative video microscopy relative to control; assay type: functional, U-373MG ATCC

Row | SMILES | IC50 [1] | IC50 [2] | IC50 (A549) | IC50 (PC-3) | IC50 (SK-MEL-28) | IC50 (LoVo) | Activity [3] | growth inhibition (GI) [4] | growth inhibition (GI) [5]
1 | CC(=O)c1c(O)cc(OC/C=C(\C)CC/C=C(\C)CCC=C(C)C)cc1O | 33 µM | 18 µM | 26 µM | 38 µM | 33 µM | 32 µM | 42% | 70% | –
2 | CC(C)=CCOc1ccc2ccc(=O)oc2c1O | > 100 µM | > 100 µM | > 100 µM | > 100 µM | > 100 µM | 92 µM | – | – | –
3 | COc1cc(C(=O)O)ccc1OCC=C(C)C | > 100 µM | > 100 µM | > 100 µM | > 100 µM | > 100 µM | > 100 µM | – | – | –
4 | CC(=O)c1ccc(OCC=C(C)C)cc1O | > 100 µM | > 100 µM | > 100 µM | > 100 µM | > 100 µM | > 100 µM | – | – | –
5 | CC(C)=CCC/C(C)=C/COc1cc(O)c2c(c1)C(=O)c1cc(C)cc(O)c1C2=O | 18 µM | > 100 µM | 32 µM | 30 µM | 40 µM | 14 µM | 100% | 90% | –
6 | COc1cc(/C=C/C=O)cc(OC)c1OCC=C(C)C | 30 µM | 29 µM | 68 µM | 28 µM | 32 µM | 31 µM | 100% | 90% | –
7 | COc1cc(/C=C/C=O)ccc1OC/C=C(\C)CCC=C(C)C | 7 µM | 34 µM | 5 µM | 24 µM | 28 µM | 12 µM | 26% | 80% | –
8 | COc1cc(/C=C/CO)cc(OC)c1OCC=C(C)C | > 100 µM | > 100 µM | > 100 µM | > 100 µM | > 100 µM | > 100 µM | – | – | –
9 | COc1cc(/C=C/CO)ccc1OC/C=C(\C)CCC=C(C)C | 25 µM | 23 µM | 29 µM | 21 µM | 31 µM | 27 µM | 41% | 80% | –
10 | COc1cc(/C=C/CO)cc(OC)c1O | > 100 µM | 80 µM | > 100 µM | > 100 µM | > 100 µM | > 100 µM | – | – | –
11 | CC(C)=CCC/C(C)=C/COc1ccc(/C=C/C(=O)O)cc1 | > 100 µM | > 100 µM | > 100 µM | > 100 µM | > 100 µM | > 100 µM | – | – | –
12 | COc1cc(/C=C/C(=O)O)ccc1OC/C=C(\C)CCC=C(C)C | > 100 µM | > 100 µM | > 100 µM | > 100 µM | > 100 µM | > 100 µM | – | – | –
13 | COc1cc(/C=C/C=O)cc(OC)c1O | 56 µM | 39 µM | > 100 µM | 63 µM | 66 µM | 33 µM | 2% | – | 50%
14 | CC(=O)c1ccc(O)cc1O | > 100 µM | 45 µM | > 100 µM | > 100 µM | > 100 µM | 97 µM | – | – | –
15 | CC(=O)c1c(O)cc(OC/C=C(\C)CCC=C(C)C)cc1O | 29 µM | 34 µM | 34 µM | 48 µM | 40 µM | 35 µM | 15% | 80% | –
16 | CC(C)=CCOc1ccc(C(=O)/C=C/c2ccc(O)cc2)c(O)c1 | 87 µM | 58 µM | 66 µM | > 100 µM | > 100 µM | 57 µM | 17% | 70% | –
17 | CC(=O)c1ccc(OC/C=C(\C)CCC=C(C)C)cc1O | 48 µM | 37 µM | 51 µM | 27 µM | 44 µM | 38 µM | 17% | 80% | –
18 | O=C(/C=C/c1ccccc1)c1ccc(O)cc1O [2',4'-DIHYDROXYCHALCONE] | > 100 µM | 49 µM | > 100 µM | > 100 µM | 75 µM | 81 µM | – | – | –
19 | CC(=O)c1c(O)cc(O)cc1O [2,4,6-TRIHYDROXYACETOPHENONE] | > 100 µM | 42 µM | 100 µM | > 100 µM | > 100 µM | 90 µM | – | – | –

Row | SMILES | IC50 [1] | IC50 [2] | IC50 (A549) | IC50 (PC-3) | IC50 (SK-MEL-28) | IC50 (LoVo) | Activity [3] | growth inhibition (GI) [4] | growth inhibition (GI) [5]
20 | CC(C)=CCOc1ccc2ccc(=O)oc2c1 [7-PRENYLOXYCOUMARIN] | > 100 µM | 79 µM | > 100 µM | > 100 µM | > 100 µM | 82 µM | – | – | –
21 | CC(C)=CCC/C(C)=C/COc1ccc2ccc(=O)oc2c1 [AURAPTENE] | 82 µM | 58 µM | 82 µM | 65 µM | 87 µM | 66 µM | 58% | 90% | –
22 | COc1cc(/C=C/C(=O)O)ccc1OCC=C(C)C [BOROPINIC ACID] | > 100 µM | > 100 µM | > 100 µM | > 100 µM | > 100 µM | > 100 µM | – | – | –
23 | COc1cc(/C=C/CO)ccc1O [CONIFERYL ALCOHOL] | 97 µM | 60 µM | 85 µM | 84 µM | > 100 µM | 64 µM | 26% | 80% | –
24 | COc1cc(/C=C/C=O)ccc1O [CONIFERYL ALDEHYDE] | 28 µM | 29 µM | 59 µM | 35 µM | 33 µM | 23 µM | 13% | – | 50%
25 | CC(C)=CCOc1ccc(C(=O)/C=C/c2ccccc2)c(O)c1 [CORDOIN] | 53 µM | 39 µM | 54 µM | 71 µM | 81 µM | 58 µM | 88% | 95% | –
26 | O=C(O)/C=C/c1ccc(O)cc1 [COUMARIC ACID] | > 100 µM | 66 µM | > 100 µM | > 100 µM | > 100 µM | 82 µM | – | – | –
27 | Cc1cc(O)c2c(c1)C(=O)c1cc(O)cc(O)c1C2=O [EMODIN] | 31 µM | 29 µM | 28 µM | 35 µM | 35 µM | 27 µM | 99% | 90% | –
28 | COc1cc(/C=C/C(=O)O)ccc1O [FERULATE] | > 100 µM | 68 µM | > 100 µM | > 100 µM | > 100 µM | 95 µM | – | – | –
29 | O=C(/C=C/c1ccc(O)cc1)c1ccc(O)cc1O [ISOLIQUIRITIGENIN] | 68 µM | 48 µM | 85 µM | 99 µM | 75 µM | 57 µM | 7% | – | 60%
30 | COc1c(OCC=C(C)C)ccc2ccc(=O)oc12 [LACINARTIN] | 70 µM | > 100 µM | 95 µM | 46 µM | > 100 µM | 40 µM | 37% | 80% | –
31 | CC(C)=CCOc1cc(O)c2c(c1)C(=O)c1cc(C)cc(O)c1C2=O [MADAGASCIN] | 5 µM | 10 µM | 20 µM | 6 µM | 7 µM | 8 µM | 95% | 80% | –
32 | COc1cc(/C=C/C=O)cc(OC)c1OC/C=C(\C)CCC=C(C)C [NELUMAL A] | 8 µM | 27 µM | 71 µM | 39 µM | 26 µM | 23 µM | 100% | 80% | –
33 | COc1cc(/C=C/CO)cc(OC)c1OC/C=C(\C)CCC=C(C)C [NELUMOL A] | 42 µM | 39 µM | 76 µM | 40 µM | 72 µM | 38 µM | 17% | 80% | –
34 | O=C(O)c1ccc(O)cc1 [PARABEN] | > 100 µM | 71 µM | > 100 µM | > 100 µM | > 100 µM | 94 µM | – | – | –
35 | O=c1ccc2ccc(O)cc2o1 [UMBELLIFERONE] | > 100 µM | 33 µM | > 100 µM | > 100 µM | > 100 µM | 97 µM | – | – | –
36 | CC(C)=CCC/C(C)=C/CC/C(C)=C/COc1ccc2ccc(=O)oc2c1 [UMBELLIPRENIN] | 72 µM | 30 µM | 71 µM | 75 µM | 66 µM | 50 µM | 40% | 90% | –
37 | CC(C)=CCOc1ccc(C(=O)O)cc1 [VALENCIC ACID] | > 100 µM | > 100 µM | > 100 µM | > 100 µM | > 100 µM | > 100 µM | – | – | –
38 | COc1cc(C(=O)O)ccc1O [VANILLIC ACID] | > 100 µM | 61 µM | > 100 µM | > 100 µM | > 100 µM | 91 µM | – | – | –
